Active and inactive are the calls of the source. The rule behind the calls is not given here.
Key:
[1] = molecular target: Serine/threonine-protein kinase PRP4 homolog (Homo sapiens) (UniProt Q13523); assay: Inhibition of human partial length PRP4 (D657 to I1007 residues) expressed in bacterial expression system assessed as residual activity at 10 uM by kinome scan method relative to control
Procedure, shortened: (§1)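 KINOMEscan competitive binding screen at 10 μM test compound against a 52-kinase panel. Output is % Ctrl = (test signal − positive control signal)/(negative control signal − positive control signal) × 100. DMSO is the negative control (100%) and the positive control is set to 0%.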

[2] = Toxicity in ICR nude mouse xenografted with U87MG cells assessed as reduction in body weight at 30 to 60 mg/kg, po every other day for 24 days; format: organism-based; conditions: in vivo, 576 h, dose 30-60 mg/kg, time 24 day
Procedure, shortened: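 Male ICR nude mice were implanted subcutaneously with 5 × 10^6 U87MG cells. When tumors reached about 200 mm³, mice were randomized and given 30 or 60 mg/kg by oral gavage every other day for 24 days. Body weight and tumor volume (length × width² × 0.5) were recorded every 4 days, with a vehicle-treated group as comparator.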

[3] = molecular target: Casein kinase I isoform alpha-like (Homo sapiens) (UniProt Q8N752); assay: Inhibition of human partial length CSNK1A1L (M1 to N337 residues) expressed in bacterial expression system assessed as residual activity at 10 uM by kinome scan method relative to control
Procedure, shortened: (§2)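 KINOMEscan binding assay, test compound at 10 μM against a 52-kinase panel. % Ctrl = (compound signal − positive control signal)/(negative control signal − positive control signal) × 100, with DMSO as negative control (100%) and a positive control (0%).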

[4] = molecular target: BMP-2-inducible protein kinase (Homo sapiens) (UniProt Q9NSY1); assay: Inhibition of human partial length BIKE (S34 to N329 residues) expressed in bacterial system assessed as residual activity at 10 uM by kinome scan method relative to control; procedure, shortened: as §2
[5] = molecular target: Phosphatidylinositol 4,5-bisphosphate 3-kinase catalytic subunit delta isoform (Homo sapiens) (UniProt O00329); assay: Inhibition of human partial length PIK3CD (R108 to Q1044 residues) expressed in mammalian expression system assessed as residual activity at 10 uM by kinome scan method relative to control; procedure, shortened: as §1
[6] = molecular target: 1-phosphatidylinositol 3-phosphate 5-kinase (Homo sapiens) (UniProt Q9Y2I7); assay: Inhibition of human partial length PIKFYVE (F1512 to C2098 residues) expressed in mammalian expression system assessed as residual activity at 10 uM by kinome scan method relative to control; procedure, shortened: as §1
[7] = molecular target: Cyclin-dependent kinase-like 5 (Homo sapiens) (UniProt O76039); assay: Inhibition of human partial length CDKL5 (M1 to S337 residues) expressed in mammalian expression system assessed as residual activity at 10 uM by kinome scan method relative to control; procedure, shortened: as §2
[8] = molecular target: Phosphatidylinositol 4-kinase beta (Homo sapiens) (UniProt Q9UBF8); assay: Inhibition of human partial length PIK4CB (M1 to M828 residues) expressed in mammalian expression system assessed as residual activity at 10 uM by kinome scan method relative to control; procedure, shortened: as §1
[9] = molecular target: Mitogen-activated protein kinase kinase kinase 13 (Homo sapiens) (UniProt O43283); assay: Inhibition of human full length LZK (M1 to W966 residues) expressed in bacterial expression system assessed as residual activity at 10 uM by kinome scan method relative to control; procedure, shortened: as §2
[10] = molecular target: Activin receptor type-2B (Homo sapiens) (UniProt Q13705); assay: Inhibition of human partial length ACVR2B (H169 to D504 residues) expressed in bacterial system assessed as residual activity at 10 uM by kinome scan method relative to control; procedure, shortened: as §2
[11] = molecular target: Serine/threonine-protein kinase TNNI3K (Homo sapiens) (UniProt Q59H18); assay: Inhibition of human full length TNNI3K (M1 to S835 residues) expressed in bacterial expression system assessed as residual activity at 10 uM by kinome scan method relative to control; procedure, shortened: as §2
[12] = molecular target: Phosphatidylinositol 4,5-bisphosphate 3-kinase catalytic subunit beta isoform (Homo sapiens, UniProt P42338); assay: Inhibition of human partial length PIK3CB (P118 to S1070 residues) expressed in mammalian expression system assessed as residual activity at 10 uM by kinome scan method relative to control; procedure, shortened: as §1
U-87 MG [13] = assay: Antitumour activity against human U87MG cells xenografted in ICR nude mouse assessed as tumour growth inhibition at 60 mg/kg, po every other day for 24 days relative to control; format: functional, organism-based; conditions: U-87MG ATCC, time 24.0 day
Procedure, shortened: (§3)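 Male ICR nude mice inoculated subcutaneously with 5 × 10⁶ U87MG cells. Once tumours reached about 200 mm³, mice were randomised and dosed by oral gavage every other day for 24 days. Tumour volume (length × width² × 0.5) and body weight recorded every 4 days. Inhibition = 100 × {1 − [(final − initial volume) treated]/[(final − initial volume) vehicle]}.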

[14] = molecular target: Serine/threonine-protein kinase mTOR (Homo sapiens, UniProt P42345); assay: Inhibition of recombinant human N-terminal FLAG-tagged mTOR (1362 to end amino acids) using ULight-4E-BP1 as substrate incubated for 1 hr by LANCE Ultra assay
[15] = molecular target: Receptor-interacting serine/threonine-protein kinase 4 (Homo sapiens) (UniProt P57078); assay: Inhibition of human partial length RIPK4 (M1 to V303 residues) expressed in mammalian expression system assessed as residual activity at 10 uM by kinome scan method relative to control; procedure, shortened: as §1
[16] = Half life in Sprague-Dawley rat at 5 mg/kg, po; format: ADME, organism-based; conditions: in vivo
Procedure, shortened: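 Male Sprague-Dawley rats (n = 3) given a single oral gavage of 5 mg/kg as a homogeneous opaque suspension in 0.5% methylcellulose; plasma concentration-time curves used to derive mean PK parameters.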

[17] = molecular target: Tyrosine-protein kinase receptor Tie-1 (Homo sapiens) (UniProt P35590); assay: Inhibition of human partial length TIE1 (T819 to A1138 residues) expressed in bacterial expression system assessed as residual activity at 10 uM by kinome scan method relative to control; procedure, shortened: as §1
[18] = molecular target: Activin receptor type-2A (Homo sapiens) (UniProt P27037); assay: Inhibition of human partial length ACVR2A (V171 to T499 residues) expressed in bacterial system assessed as residual activity at 10 uM by kinome scan method relative to control; procedure, shortened: as §2
[19] = molecular target: Dual specificity mitogen-activated protein kinase kinase 7 (Homo sapiens) (UniProt O14733); assay: Inhibition of human full length MKK7 (M1 to R419 residues) expressed in mammalian expression system assessed as residual activity at 10 uM by kinome scan method relative to control; procedure, shortened: as §2
[20] = molecular target: Cyclin-dependent kinase 19 (Homo sapiens) (UniProt Q9BWU1); assay: Inhibition of human partial length CDK11 (M1 to N360 residues) expressed in bacterial system assessed as residual activity at 10 uM by kinome scan method relative to control; procedure, shortened: as §2
[21] = molecular target: Phosphatidylinositol 4-phosphate 3-kinase C2 domain-containing subunit beta (Homo sapiens) (UniProt O00750); assay: Inhibition of human partial length PIK3C2B (M1 to L1634 residues) expressed in bacterial expression system assessed as residual activity at 10 uM by kinome scan method relative to control; procedure, shortened: as §2
U-87 MG [22] = assay: Antitumour activity against human U87MG cells xenografted in ICR nude mouse assessed as tumour growth inhibition at 30 mg/kg, po every other day for 24 days relative to control; format: functional, U-87MG ATCC; conditions: 576 h, time 24 day, read-out: TGI; procedure, shortened: as §3

Phosphatidylinositol 4,5-bisphosphate 3-kinase catalytic subunit beta isoform, sequence (P42338 whole entry, looked up, the tested form may be a part, canonical isoform): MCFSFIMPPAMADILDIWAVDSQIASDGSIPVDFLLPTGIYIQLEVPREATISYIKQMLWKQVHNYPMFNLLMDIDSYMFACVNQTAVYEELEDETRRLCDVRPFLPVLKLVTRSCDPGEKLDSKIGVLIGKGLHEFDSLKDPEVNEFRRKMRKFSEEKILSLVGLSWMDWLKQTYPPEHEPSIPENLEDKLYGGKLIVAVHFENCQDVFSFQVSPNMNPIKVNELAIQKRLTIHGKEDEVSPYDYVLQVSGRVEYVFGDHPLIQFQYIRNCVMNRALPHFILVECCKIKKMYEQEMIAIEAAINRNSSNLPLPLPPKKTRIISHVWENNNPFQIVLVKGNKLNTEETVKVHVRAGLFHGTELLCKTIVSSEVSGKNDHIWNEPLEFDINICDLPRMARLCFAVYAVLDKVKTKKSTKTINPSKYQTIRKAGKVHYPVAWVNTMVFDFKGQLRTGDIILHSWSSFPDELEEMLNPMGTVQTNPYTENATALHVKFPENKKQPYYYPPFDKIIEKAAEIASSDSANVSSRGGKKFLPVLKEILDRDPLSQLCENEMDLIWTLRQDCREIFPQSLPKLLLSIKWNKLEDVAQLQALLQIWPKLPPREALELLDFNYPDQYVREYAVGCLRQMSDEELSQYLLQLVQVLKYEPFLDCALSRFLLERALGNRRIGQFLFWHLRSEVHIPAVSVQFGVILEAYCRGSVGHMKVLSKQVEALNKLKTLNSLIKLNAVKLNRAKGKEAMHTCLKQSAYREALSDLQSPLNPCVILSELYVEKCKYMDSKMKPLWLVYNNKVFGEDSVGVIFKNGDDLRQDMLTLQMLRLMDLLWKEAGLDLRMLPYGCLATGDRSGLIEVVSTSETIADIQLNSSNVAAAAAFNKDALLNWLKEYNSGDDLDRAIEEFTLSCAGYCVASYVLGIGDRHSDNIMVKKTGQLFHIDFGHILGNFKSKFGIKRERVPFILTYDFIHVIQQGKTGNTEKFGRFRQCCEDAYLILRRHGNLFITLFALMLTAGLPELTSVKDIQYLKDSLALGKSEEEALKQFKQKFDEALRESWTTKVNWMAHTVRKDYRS
1-phosphatidylinositol 3-phosphate 5-kinase (Homo sapiens), sequence (Q9Y2I7 whole entry, the tested form may be a part): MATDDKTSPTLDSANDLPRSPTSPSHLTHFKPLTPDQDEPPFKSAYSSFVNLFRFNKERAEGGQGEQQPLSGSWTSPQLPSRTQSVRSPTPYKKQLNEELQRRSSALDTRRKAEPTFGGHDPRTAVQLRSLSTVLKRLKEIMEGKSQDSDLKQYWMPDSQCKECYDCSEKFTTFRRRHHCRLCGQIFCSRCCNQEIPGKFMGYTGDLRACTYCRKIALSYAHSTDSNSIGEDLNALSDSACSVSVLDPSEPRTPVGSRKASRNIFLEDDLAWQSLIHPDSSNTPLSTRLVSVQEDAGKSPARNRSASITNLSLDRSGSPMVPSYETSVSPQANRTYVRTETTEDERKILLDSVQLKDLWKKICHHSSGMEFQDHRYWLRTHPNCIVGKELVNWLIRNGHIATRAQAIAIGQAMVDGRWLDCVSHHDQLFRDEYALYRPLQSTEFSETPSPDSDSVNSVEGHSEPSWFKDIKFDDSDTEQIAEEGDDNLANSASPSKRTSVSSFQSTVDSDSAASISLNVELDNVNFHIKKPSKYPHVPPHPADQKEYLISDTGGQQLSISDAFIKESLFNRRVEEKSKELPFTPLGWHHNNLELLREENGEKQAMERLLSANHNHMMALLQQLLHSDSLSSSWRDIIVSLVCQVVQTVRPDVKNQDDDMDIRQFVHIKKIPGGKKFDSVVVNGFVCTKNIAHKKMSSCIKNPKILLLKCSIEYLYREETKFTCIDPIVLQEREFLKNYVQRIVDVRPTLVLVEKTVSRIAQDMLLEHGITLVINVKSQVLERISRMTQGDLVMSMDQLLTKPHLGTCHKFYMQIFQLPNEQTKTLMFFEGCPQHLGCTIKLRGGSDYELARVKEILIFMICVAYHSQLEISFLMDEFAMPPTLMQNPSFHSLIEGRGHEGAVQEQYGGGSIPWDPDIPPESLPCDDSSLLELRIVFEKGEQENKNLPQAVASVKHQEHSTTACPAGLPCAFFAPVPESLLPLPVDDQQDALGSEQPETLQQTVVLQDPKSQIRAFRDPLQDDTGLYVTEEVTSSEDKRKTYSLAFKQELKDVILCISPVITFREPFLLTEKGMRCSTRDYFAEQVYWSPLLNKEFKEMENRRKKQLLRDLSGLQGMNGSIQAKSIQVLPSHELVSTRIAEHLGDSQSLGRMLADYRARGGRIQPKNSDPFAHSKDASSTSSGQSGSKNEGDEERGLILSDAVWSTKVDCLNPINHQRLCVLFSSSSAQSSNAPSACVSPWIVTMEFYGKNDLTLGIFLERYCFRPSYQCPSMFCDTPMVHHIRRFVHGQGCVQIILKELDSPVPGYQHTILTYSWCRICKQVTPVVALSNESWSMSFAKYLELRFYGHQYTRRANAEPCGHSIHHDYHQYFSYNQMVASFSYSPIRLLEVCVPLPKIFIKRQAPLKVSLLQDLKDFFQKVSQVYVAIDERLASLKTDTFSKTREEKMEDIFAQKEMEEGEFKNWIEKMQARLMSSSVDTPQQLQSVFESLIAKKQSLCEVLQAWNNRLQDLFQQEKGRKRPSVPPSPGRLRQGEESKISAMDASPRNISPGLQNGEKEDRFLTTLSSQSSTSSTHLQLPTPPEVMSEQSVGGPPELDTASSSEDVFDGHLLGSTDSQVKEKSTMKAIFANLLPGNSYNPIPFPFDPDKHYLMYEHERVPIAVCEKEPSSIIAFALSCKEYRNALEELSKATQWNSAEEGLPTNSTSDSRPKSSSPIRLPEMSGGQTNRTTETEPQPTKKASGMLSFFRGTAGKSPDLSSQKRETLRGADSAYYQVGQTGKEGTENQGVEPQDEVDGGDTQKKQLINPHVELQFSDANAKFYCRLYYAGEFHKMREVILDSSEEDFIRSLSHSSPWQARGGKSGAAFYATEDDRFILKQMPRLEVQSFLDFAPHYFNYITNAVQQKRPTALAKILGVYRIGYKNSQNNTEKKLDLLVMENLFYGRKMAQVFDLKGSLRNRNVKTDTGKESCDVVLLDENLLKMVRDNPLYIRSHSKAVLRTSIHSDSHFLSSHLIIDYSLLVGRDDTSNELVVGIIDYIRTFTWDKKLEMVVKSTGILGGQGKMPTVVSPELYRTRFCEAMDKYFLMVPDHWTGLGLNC
Phosphatidylinositol 4-kinase beta (Homo sapiens), sequence (Q9UBF8 2-816 limits assumed): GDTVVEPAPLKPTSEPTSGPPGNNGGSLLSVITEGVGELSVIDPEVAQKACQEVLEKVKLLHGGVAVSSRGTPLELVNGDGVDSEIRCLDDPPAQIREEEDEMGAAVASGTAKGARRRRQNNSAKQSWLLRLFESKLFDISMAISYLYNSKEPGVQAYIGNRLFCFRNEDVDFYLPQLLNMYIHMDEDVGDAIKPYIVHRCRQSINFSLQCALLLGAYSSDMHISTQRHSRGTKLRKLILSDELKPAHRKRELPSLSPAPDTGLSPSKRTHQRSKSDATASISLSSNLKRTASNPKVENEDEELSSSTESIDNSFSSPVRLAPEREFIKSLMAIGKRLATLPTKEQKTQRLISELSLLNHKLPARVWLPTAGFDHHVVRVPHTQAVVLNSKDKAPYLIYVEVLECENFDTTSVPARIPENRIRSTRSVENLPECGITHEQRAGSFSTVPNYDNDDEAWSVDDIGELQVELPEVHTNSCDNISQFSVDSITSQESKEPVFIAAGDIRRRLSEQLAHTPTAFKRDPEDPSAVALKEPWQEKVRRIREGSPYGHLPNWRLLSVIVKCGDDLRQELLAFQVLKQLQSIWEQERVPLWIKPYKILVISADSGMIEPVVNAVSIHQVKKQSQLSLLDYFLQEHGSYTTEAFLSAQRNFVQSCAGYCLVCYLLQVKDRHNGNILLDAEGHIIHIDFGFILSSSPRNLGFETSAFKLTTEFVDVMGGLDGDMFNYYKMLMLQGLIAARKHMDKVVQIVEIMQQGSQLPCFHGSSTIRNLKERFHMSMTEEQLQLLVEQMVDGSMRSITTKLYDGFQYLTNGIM
Dual specificity mitogen-activated protein kinase kinase 7 (Homo sapiens), sequence (O14733 whole entry, the tested form may be a part): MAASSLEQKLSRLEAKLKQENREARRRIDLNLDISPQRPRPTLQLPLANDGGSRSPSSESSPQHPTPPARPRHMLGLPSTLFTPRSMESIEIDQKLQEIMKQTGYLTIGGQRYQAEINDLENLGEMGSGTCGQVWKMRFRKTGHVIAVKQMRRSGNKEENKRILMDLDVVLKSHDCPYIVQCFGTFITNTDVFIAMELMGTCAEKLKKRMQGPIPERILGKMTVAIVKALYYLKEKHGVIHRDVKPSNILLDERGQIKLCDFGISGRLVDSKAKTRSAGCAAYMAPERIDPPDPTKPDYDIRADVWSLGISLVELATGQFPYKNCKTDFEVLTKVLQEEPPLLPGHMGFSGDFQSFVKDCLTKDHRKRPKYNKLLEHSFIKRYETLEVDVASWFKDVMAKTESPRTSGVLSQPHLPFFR
Cyclin-dependent kinase 19 (Homo sapiens), sequence (Q9BWU1 whole entry, the tested form may be a part): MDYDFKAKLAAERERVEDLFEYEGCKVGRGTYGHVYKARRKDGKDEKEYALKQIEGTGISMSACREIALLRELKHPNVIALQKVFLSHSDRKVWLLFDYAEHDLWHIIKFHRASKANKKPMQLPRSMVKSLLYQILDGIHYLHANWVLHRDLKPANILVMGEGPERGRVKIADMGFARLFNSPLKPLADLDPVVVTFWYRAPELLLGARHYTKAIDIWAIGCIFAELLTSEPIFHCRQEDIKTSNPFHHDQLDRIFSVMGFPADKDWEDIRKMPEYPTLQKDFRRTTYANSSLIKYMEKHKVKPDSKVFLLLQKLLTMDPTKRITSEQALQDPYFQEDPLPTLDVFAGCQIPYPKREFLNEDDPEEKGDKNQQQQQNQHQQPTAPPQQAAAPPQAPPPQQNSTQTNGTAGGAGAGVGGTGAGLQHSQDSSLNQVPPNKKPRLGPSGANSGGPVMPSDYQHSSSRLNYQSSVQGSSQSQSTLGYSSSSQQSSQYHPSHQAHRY

COc1ncc(-c2ccc3nccc(/C(C)=C/C(=O)N4CCN(C)CC4)c3c2)cc1NS(=O)(=O)c1ccc(F)cc1F
Activity [1]: 100% | Activity [2]: Non-Toxic | Activity [3]: 84% | Activity [4]: 49% | Activity [5]: 0% | Activity [6]: 1.9% | Activity [7]: 69% | Activity [8]: 0.55% | Activity [9]: 53% | Activity [10]: 100% | Activity [11]: 87% | Activity [12]: 0% | TGI (U-87 MG [13]): Active | IC50 [14]: 5 nM | Activity [15]: 82% | half-life [16]: 1.85 h | Activity [17]: 71% | Activity [18]: 100% | Activity [19]: 73% | Activity [20]: 95% | Activity [21]: 0% | inhibition in vivo at 30 mg/kg (U-87 MG [22]): 93.5%

Source: ChEMBL document CHEMBL4732196, “Structural optimization towards promising β-methyl-4-acrylamido quinoline derivatives as PI3K/mTOR dual inhibitors for anti-cancer therapy: The in vitro and in vivo biological evaluation” (Eur J Med Chem, 2021)
